# Columns and labels:
# [1] = Cytotoxicity against human Hep2 cells assessed as cell survival at 0.5 ug/ml after 24 hrs by trypan blue exclusion test (reference value: 87 to 94%); format: cell-based, HEp-2; details: read-out: Survival
# [2] = tested on: Pichia kudriavzevii; assay: Antifungal activity against Candida krusei clinical isolate after 24 hrs by sabouraud dextrose broth based microdilution method; format: functional
# In short: (§1)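 Clinical isolates identified by conventional methods and subcultured for purity. Broth microdilution per NCCLS in Sabouraud dextrose broth; compounds dissolved in DMSO and serially diluted; inoculum 10^3/mL. Controls: fungi without compound, medium only. Incubated 24 h at 37 °C. MIC is the lowest concentration with complete growth inhibition by unaided eye. Values are geometric means over isolates per species.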
# [3] = tested on: Nakaseomyces glabratus; assay: Antifungal activity against Candida glabrata clinical isolate after 24 hrs by sabouraud dextrose broth based microdilution method; format: functional; in short: as §1
# [4] = Cytotoxicity against human Hep2 cells assessed as cell survival after 24 hrs by trypan blue exclusion method; format: cell-based, HEp-2
# In short: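 Hep2 cells grown in DMEM with 10% FBS and 1% streptomycin-penicillin at 37 °C, 5% CO2, used at 60-70% confluency. Seeded at 1 x 10^5/mL and exposed 24 h to five concentrations (0.05-100 µg/mL), DMSO ≤0.5%. Controls: medium alone, DMSO, 1 mM nitroprusside. Cells scraped, recovered 30 min, stained 1:1 with 0.4% Trypan blue, counted by two operators. Means of ≥3 independent experiments.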
# [5] = tested on: Staphylococcus aureus; assay: Antibacterial activity against Staphylococcus aureus after 18 to 22 hrs by broth microdilution method; format: functional
# In short: (§2)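 Broth microdilution per NCCLS in Mueller-Hinton II broth; isolates subcultured for purity. Compounds dissolved in DMSO, serial dilutions 256 to 0.5 µg/mL; inoculum 10^5/mL. Controls: organism without compound, medium only. Incubation 18 to 22 h at 35 °C. MIC is the lowest concentration giving complete growth inhibition, read by unaided eye.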
# [6] = tested on: Enterococcus faecalis; assay: Antibacterial activity against […] faecalis after 18 to 22 hrs by broth microdilution method; format: functional; in short: as §2
# [7] = tested on: Klebsiella oxytoca; assay: Antibacterial activity against Klebsiella oxytoca after 18 to 22 hrs by broth microdilution method; format: functional; in short: as §2
# [8] = tested on: [Candida] sake; assay: Antifungal activity against Candida sake clinical isolate after 24 hrs by sabouraud dextrose broth based microdilution method; format: functional; details: Fermentozyma sake; in short: as §1
# [9] = Cytotoxicity against human Hep2 cells assessed as cell survival at 50 ug/ml after 24 hrs by trypan blue exclusion test (reference value: 87 to 94%); format: cell-based, HEp-2; details: read-out: Survival
# [10] = tested on: Enterobacter sp.; assay: Antibacterial activity against Enterobacter sp. after 18 to 22 hrs by broth microdilution method; format: functional; in short: as §2
# [11] = Cytotoxicity against human Hep2 cells assessed as cell survival at 5 ug/ml after 24 hrs by trypan blue exclusion test (reference value: 87 to 94%); format: cell-based, HEp-2; details: read-out: Survival
# [12] = tested on: Escherichia coli; assay: Antibacterial activity against Escherichia coli at after 18 to 22 hrs by broth microdilution method; format: functional; in short: as §2
# [13] = Cytotoxicity against human Hep2 cells assessed as cell survival at 0.05 ug/ml after 24 hrs by trypan blue exclusion test (reference value: 87 to 94%); format: cell-based, HEp-2; details: read-out: Survival
# [14] = tested on: Candida parapsilosis; assay: Antifungal activity against Candida parapsilosis clinical isolate after 24 hrs by sabouraud dextrose broth based microdilution method; format: functional; details: Lodderomyces parapsilosis; in short: as §1
# [15] = tested on: Proteus mirabilis; assay: Antibacterial activity against Proteus mirabilis after 18 to 22 hrs by broth microdilution method; format: functional; in short: as §2
# [16] = tested on: Staphylococcus haemolyticus; assay: Antibacterial activity against Staphylococcus haemolyticus after 18 to 22 hrs by broth microdilution method; format: functional; in short: as §2
# [17] = Cytotoxicity against human Hep2 cells assessed as cell survival at 100 ug/ml after 24 hrs by trypan blue exclusion test (reference value: 87 to 94%); format: cell-based, HEp-2; details: read-out: Survival
# [18] = tested on: Candida albicans; assay: Antifungal activity against Candida albicans clinical isolate after 24 hrs by sabouraud dextrose broth based microdilution method; format: functional; in short: as §1
# [19] = tested on: Candida tropicalis; assay: Antifungal activity against Candida tropicalis clinical isolate after 24 hrs by sabouraud dextrose broth based microdilution method; format: functional; in short: as §1
# [20] = tested on: Staphylococcus warneri; assay: Antibacterial activity against Staphylococcus warneri after 18 to 22 hrs by broth microdilution method; format: functional; in short: as §2
# [21] = Selectivity index, ratio of CC50 for human Hep2 cells to MIC for Candida glabrata; design: species or system HEp-2
# In short: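 Ratio of CC50 from the 24 h Trypan blue assay on Hep2 cells to the MIC against C. glabrata from the 24 h, 37 °C Sabouraud broth microdilution.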
SMILES,"viability at 24 h, 0.5 ug/ml [1] [%]",MIC [2] [µg/mL],MIC [3] [µg/mL],CC50 at 24 h [4] [µg/mL],MIC [5] [µg/mL],MIC [6] [µg/mL],MIC [7] [µg/mL],MIC [8] [µg/mL],"viability at 24 h, 50 ug/ml [9] [%]",MIC [10] [µg/mL],"viability at 24 h, 5 ug/ml [11] [%]",MIC [12] [µg/mL],"viability at 24 h, 0.05 ug/ml [13] [%]",MIC [14] [µg/mL],MIC [15] [µg/mL],MIC [16] [µg/mL],"viability at 24 h, 100 ug/ml [17] [%]",MIC [18] [µg/mL],MIC [19] [µg/mL],MIC [20] [µg/mL],other results
O=C1CS/C(=N\N=C2CCCC2)N1Cc1ccc([N+](=O)[O-])cc1,88,8,16,28,> 256,> 256,> 256,16,0,> 256,51,> 256,95,16,> 256,> 256,0,2,1,> 256,
C/C(CC(C)C)=N\N=C1/SCC(=O)N1CN1C(=O)c2ccccc2C1=O,92.8,2,1,99,> 256,> 256,> 256,2,79,> 256,90,> 256,94,2,> 256,> 256,47,2,64,> 256,Selectivity Index [21]: 99
CCCCC/C(C)=N/N=C1\SCC(=O)N1Cc1ccc([N+](=O)[O-])cc1,93.5,2,1,35,> 256,> 256,> 256,2,0,> 256,87,> 256,95.4,2,> 256,> 256,0,4,64,> 256,
C/C(CC(C)C)=N\N=C1/SCC(=O)N1Cc1cccc2ccccc12,91,2,1,95,> 256,> 256,> 256,4,73.6,> 256,87.5,> 256,93.2,2,> 256,> 256,46,4,64,> 256,Selectivity Index [21]: 95

# Reference: ChEMBL document CHEMBL3739379, “Anti-Candida activity and cytotoxicity of a large library of new N-substituted-1,3-thiazolidin-4-one derivatives” (Eur J Med Chem, 2016)
